Screening results deposited in PubChem BioAssay by several laboratories.
Rows were chosen to be rich in hits. Some 1.1% of all compounds tested hit in one or more screens of this group.
FXIa inh – inhibitors of human coagulation factor XIa; P03951; purified FXIa, Boc-Glu-Ala-Arg-AMC fluorogenic substrate; inhibition, % at 5 µM; hit rate 0.14% among 220,000; AID 798;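 active = inhibition of at least 40%; inactive = inhibition below 40%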;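 also: fluorescence of freed AMC excited at 355 nm; 0% = enzyme without compound and 100% = no enzyme blank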
Furin inhibitor – human furin inhibition | P09958 | purified furin, fluorogenic substrate cleavage | inhibition, % at 20 µM or 30 µM | hit rate 0.061% among 220,000; in the data active = inhibition above about 25%
Target sequence (P09958 108-714 limits assumed): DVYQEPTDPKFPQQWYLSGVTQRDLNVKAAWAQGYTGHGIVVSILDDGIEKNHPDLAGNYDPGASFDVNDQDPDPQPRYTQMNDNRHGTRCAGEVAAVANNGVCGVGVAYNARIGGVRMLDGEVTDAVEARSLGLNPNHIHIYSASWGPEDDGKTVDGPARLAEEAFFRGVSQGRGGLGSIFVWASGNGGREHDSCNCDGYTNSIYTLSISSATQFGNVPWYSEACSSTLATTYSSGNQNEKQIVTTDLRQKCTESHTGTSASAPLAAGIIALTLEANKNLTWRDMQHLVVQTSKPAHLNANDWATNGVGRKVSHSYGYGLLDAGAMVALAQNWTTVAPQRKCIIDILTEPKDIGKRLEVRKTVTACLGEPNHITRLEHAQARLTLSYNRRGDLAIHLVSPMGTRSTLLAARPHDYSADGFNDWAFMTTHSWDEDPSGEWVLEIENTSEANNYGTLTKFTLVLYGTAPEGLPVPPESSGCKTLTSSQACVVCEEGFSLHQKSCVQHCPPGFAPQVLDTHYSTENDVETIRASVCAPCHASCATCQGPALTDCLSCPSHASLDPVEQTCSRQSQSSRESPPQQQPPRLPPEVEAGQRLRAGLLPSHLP
thrombin 1536 – blocks human thrombin protease activity. P00734. alpha-thrombin, Boc-VPR-AMC fluorogenic substrate cleavage. inhibition, % at 5 µM. hit rate 0.26% among 220,000;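 active = inhibition at or above 40%; inactive = inhibition below 40%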;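 also: 0% = enzyme with no compound and 100% = wells without enzyme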
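Material: human alpha-thrombin protein. Incubation: reaction at ambient temperature. Technique: fluorescence of released AMC, ex 355 nm, em 460 nm. Control set: no-compound enzyme wells and no-enzyme blanks. Also added: Boc-VPR-AMC substrate, 15 µM final. Buffer or medium: pH 7.5 Tris (50 mM) with NaCl 150 mM, Tween 20 0.05%.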
KLK5 inh – inhibitors of human kallikrein 5. Q9Y337. recombinant hK5, fluorogenic AMC substrate cleavage. inhibition, % at 5 µM. hit rate 0.59% among 210,000;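 active = inhibition of 40% or more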;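 also: 0% = enzyme controls without compound and 100% = no-enzyme blanks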
FXIIa inh 1536 – blocks human coagulation factor XIIa protease activity; purified FXIIa, Boc-QGR-AMC fluorogenic substrate, 2 h; inhibition, % at 5 µM; hit rate 0.3% among 220,000; in the data active = inhibition above about 40%;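 also: 0% = enzyme with no compound and 100% = blank without enzyme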
* hit, by the source's call; x = no result given.

SMILES | FXIa inh | Furin inhibitor | thrombin 1536 | KLK5 inh | FXIIa inh 1536
O=C(N/N=C/C=C/c1ccc2c(c1)OCO2)C(O)c1ccccc1 (stereo not given) | 4.1 | 9.7 | 4.5 | 4.3 | 12.1
CCOCCn1c(CN2CCOCC2)nc2c1c(=O)[nH]c(=O)n2C | -6.7 | -31.9 | -5.5 | 40.6* | 1.9
CCCCc1nc2sc3c(=O)n(N)cnc3c2c2c1CCC2 | -1.6 | -30.1 | 4.1 | -17.8 | -4.0
O=C1CCC(C(=O)Nc2cccc3ccccc23)N1 (stereo not given) | 5.9 | -18.7 | 104.0* | 61.8* | -2.2
Oc1cccc(/C=N/N(Cc2ccccc2)c2ccccc2)c1 | -3.3 | 2.0 | -8.3 | -5.0 | x
C/C(CC(=O)NCCCN1CCOCC1)=N\NC(=O)COc1ccc(Cl)cc1 | -0.8 | -17.0 | 2.4 | -4.3 | 15.3
CC(C)C1Cc2c(C#N)c(N)n(C)c(=S)c2CO1 (stereo not given) | 5.9 | -5.0 | 17.9 | 53.3* | 17.4
CSc1nc2ccccc2c(=O)n1C1CCOC(C)(C)C1 (stereo not given) | 5.8 | -28.8 | 2.1 | 1.7 | 4.9
COCC(=O)n1nc(-c2ccccc2)nc1NCc1ccc(F)cc1 | 5.6 | -21.5 | 90.4* | -7.7 | 12.5
CCc1nc2sccc2c(=O)[nH]1 | 31.9 | 3.6 | 44.2* | 55.9* | 23.1
NC1=NC(c2ccc(Cl)cc2)C(C(=O)c2ccccc2)N1 (stereo not given) | -1.6 | -20.7 | -3.6 | -0.1 | 2.2
COc1ccc(CCNC(=O)C2CCC(CNS(=O)(=O)c3ccccc3)CC2)cc1OC (stereo not given) | 29.3 | -6.2 | 52.6* | 20.6 | 25.6
N#CCCn1cc(/C=N/N=C2\NC(=O)C(CC(=O)O)S2)c(-c2ccc(F)cc2)n1 (stereo not given) | 9.4 | -15.8 | 2.5 | -0.7 | 10.5
CC1(C)NC(=O)N(CCSc2ccc(Cl)cc2)C1=O | 9.8 | -17.7 | 2.5 | -12.9 | 21.5
O=c1[nH][nH]c(=S)n1-c1ccccc1C(F)(F)F | -2.2 | -28.6 | -0.3 | 1.7 | 6.2
Cc1ccc(NC(=O)C(=O)NCCCN2CCOCC2)c(C)c1 | 3.0 | -15.2 | 4.7 | 4.5 | 6.3
Cc1c(Cl)cccc1NC(=O)Cc1ccc([N+](=O)[O-])cc1 | -2.5 | -29.9 | 95.8* | 2.7 | 9.3
O=c1[nH]nc(SCc2nnc(-c3ccc([N+](=O)[O-])cc3)o2)n1C1CCCCC1 | -0.3 | -15.1 | 43.9* | 1.3 | 6.2
CN1CCC(CO)(Cc2ccccc2)CC1 | -3.0 | -22.9 | -7.0 | x | -1.2
O=C(O)c1ccc(N/C(=N\S(=O)(=O)c2ccc(Cl)cc2)c2ccccc2)cc1 | 44.0* | -1.7 | 15.5 | 19.5 | 63.5*
CN(C)/C(CN1CCN(C=O)CC1)=C1\N=C(c2ccccc2)OC1=O | 4.2 | -6.3 | 9.2 | 66.5* | 2.1
O=C(Cc1cccs1)NCC1CCCO1 (stereo not given) | -5.0 | -24.0 | -3.2 | -16.0 | 1.7
CSc1ccccc1Sc1cc(C(=O)O)c2ccccc2n1 | 18.8 | -12.2 | -4.3 | 1.8 | 22.0
Cc1c(Cl)cccc1NC(=S)N1CCN(C(=O)C2CCCO2)CC1 (stereo not given) | -5.4 | -12.3 | -12.4 | -5.9 | 4.5
CCOC(=O)c1ccc(NC(=O)Nc2ccccn2)cc1 | 1.4 | -17.2 | -0.6 | x | 12.1
SMILES | FXIa inh | Furin inhibitor | thrombin 1536 | KLK5 inh | FXIIa inh 1536
CN(C)c1ccc(NC(=O)c2ccc(Cn3cc([N+](=O)[O-])cn3)cc2)cc1 | -2.7 | -34.0 | 96.8* | -0.6 | 5.8
CC(=O)c1c(C)c(C)c2n1CCn1c(C)ccc1-2 | 2.9 | -17.1 | 1.0 | 4.0 | 11.4
Cc1ccc(CNC(=O)C(C)OC(=O)c2ccco2)cc1 (stereo not given) | 9.3 | -20.9 | 3.8 | -13.5 | 18.7
CCC(CO)n1c(SCc2cc(=O)oc3cc(C)ccc23)nc2ccccc2c1=O (stereo not given) | 20.8 | -10.3 | 2.2 | -3.5 | 41.6*
COc1ccccc1NC(=O)C1=C(C)Nc2ncnn2C1c1cccs1 (stereo not given) | 6.9 | -17.2 | 4.5 | 2.8 | 8.9
Cn1c(=O)c2c(nc(SCCN3CCOCC3)n2Cc2ccc(F)cc2)n(C)c1=O | 15.8 | -14.8 | 10.5 | 52.1* | 5.8
Cc1ccccc1Nc1nc(N)nc(CCl)n1 | -2.1 | -6.1 | -9.4 | -0.4 | 2.6
O=C(Cn1[nH]c(=O)c2ccccc2c1=O)Nc1cccc(S(=O)(=O)N2CCCCCC2)c1 | 51.7* | 7.7 | 22.2 | 26.6 | x
CCCCNC(=O)CSc1nc2cc3c(cc2c(=O)n1Cc1ccco1)OCO3 | 0.4 | -12.4 | -5.5 | 22.6 | 10.5
CC(=O)c1sc(=S)n(-c2ccccc2)c1C | 11.2 | 1.0 | 13.6 | 12.8 | 23.2
Cc1c(C(=O)N2CCCCC2)nn(-c2ccc(Cl)cc2)c(=O)c1C#N | -6.2 | -11.4 | -7.0 | -16.1 | -0.6
CC(Sc1nncn1C)C(=O)NCc1ccc2c(c1)OCO2 (stereo not given) | 31.7 | -9.8 | 77.2* | 26.9 | 27.9
O=C(c1ccc(COc2ccccc2Br)o1)N1CCN(c2ccccn2)CC1 | 8.2 | -16.7 | 12.5 | 49.8* | 16.5
Cc1ccc(S(=O)(=O)NCC(=O)N2CCC(C)CC2)cc1 | -8.6 | -11.9 | -7.6 | -2.8 | 4.7
CCn1c(SCC(N)=O)nnc1C(C)C | -2.2 | -24.1 | 96.7* | -0.7 | 7.6
O=C(CC(Nc1ccc(F)cc1)C(=O)OCC(=O)c1cccs1)c1ccccc1 (stereo not given) | -6.4 | -12.0 | 50.1* | -1.7 | 5.7
COC(=O)c1[nH]c2ccccc2c1NC(=O)CN1CCC(C(N)=O)(N2CCCCC2)CC1 | 4.5 | 28.1* | 1.9 | 1.9 | 1.4
O=C(c1ccccc1)C1CN(c2ccccc2)CC1c1ccc(Cl)cc1 (stereo not given) | 6.1 | -10.7 | 13.7 | 62.0* | 53.7*
CCCn1c(NCc2cccs2)nc2ccccc21 | 8.9 | -6.0 | 16.8 | 56.1* | 24.2
CC1=C(C)CC(C(=O)NNC(=O)c2cccc(Cl)c2)C(C(=O)O)C1 (stereo not given) | 5.5 | -22.0 | 1.1 | -7.7 | 8.3
CCOC(=O)c1[nH]c(C)c(C(=O)OCC(=O)N2CC(=O)Nc3ccccc32)c1C | 8.0 | -14.1 | 8.3 | 41.6* | 29.4
CCc1nc(OCCN(C)C)c2oc3ccccc3c2n1 | 21.3 | -12.4 | 21.9 | 42.6* | 21.0
Cc1csc(SC(C)C(=O)NCc2ccc3c(c2)OCO3)n1 (stereo not given) | 0.5 | -23.2 | -12.8 | 2.7 | 5.5
CSc1ccc(C(=O)/C=C/c2ccc(N)cc2)cc1 | 16.8 | -0.7 | 22.0 | 69.3* | 5.9
O=C(NCc1ccncc1)c1ccc(Br)o1 | 34.8 | -27.5 | 0.0 | 3.1 | 41.2*
O=C(O)c1ccc(/C=N/NC(=O)c2ccc(F)cc2)cc1 | -5.9 | -18.0 | 67.8* | -4.2 | -0.9
CC(C)C(=O)OCc1cn(-c2ccc(Cl)c(Cl)c2)nn1 | -3.6 | -20.6 | -5.2 | -3.0 | 4.3
CCOC(=O)c1ccc(NC(=O)Nc2cccc(C)n2)cc1 | 45.0* | -15.4 | 14.9 | 11.0 | 20.4
O=C(N/N=C/c1ccc(OCc2ccccc2)cc1)c1ccncc1 | -4.8 | -16.1 | -5.9 | -5.4 | 0.1
CC(C)(C)NC(=O)C1N(c2cccnc2)C(=O)C2C(C(=O)Nc3ccccc3F)C3(C)C=CC21O3 (stereo not given) | 1.3 | -27.4 | 0.2 | -3.7 | 19.9
